Experimental data reported in ChEMBL document CHEMBL4052626, “Identification of thiazolo[5,4-d]pyrimidine derivatives as potent antiproliferative agents through the drug repurposing strategy” (Eur J Med Chem, 2017).
Active and inactive are the calls of the source. No cut-off for these calls is given here.

Assays:
HGC-27 = assay: Antiproliferative activity against human HGC27 cells after 72 hrs by MTT assay; format: functional, cell-based; settings: HGC-27, 72 h
Procedure, shortened: (§1)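 Cells in exponential growth were plated at 3,000 per well and left 24 h. Medium was then replaced with fresh medium holding graded compound concentrations, and incubation ran 72 h. Viability was read by MTT at 570 nm.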

NCI-H1650 = assay: Antiproliferative activity against human NCI-H1650 cells after 72 hrs by MTT assay; format: functional, cell-based; settings: NCI-H1650, 72 h; procedure, shortened: as §1
MGC-803 [1] = assay: Antiproliferative activity against human MGC803 cells after 72 hrs by MTT assay; format: functional, cell-based; settings: MGC-803, 72 h; procedure, shortened: as §1
GES1 = assay: Cytotoxicity against human GES-1 cells after 72 hrs by MTT assay; format: cell-based; settings: GES1, 72 h; procedure, shortened: as §1
MGC-803 [2] = assay: Induction of apoptosis in human MGC803 cells assessed as decrease in BCL-2 protein levels at 1 to 5 uM after 24 hrs by Western blot analysis; format: functional, cell-based
Procedure, shortened: (§2)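 After 24 h treatment at graded concentrations, MGC803 were lysed 30 min in RIPA buffer with protease inhibitors and spun at 12,000 rpm for 10 min at 4 °C. Protein was quantified by BCA, then run on SDS-PAGE and blotted to nitrocellulose. Membranes were blocked in 5% milk for 2 h, incubated with primary antibodies overnight at 4 °C, then secondary (1:5000) for 2 h. Detection was by ECL.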

MGC-803 [3] = assay: Induction of apoptosis in human MGC803 cells assessed as increase in cleaved caspase-3 protein levels at 1 to 5 uM after 24 by Western blot analysis; format: functional, cell-based; procedure, shortened: as §2
MGC-803 [4] = assay: Induction of apoptosis in human MGC803 cells assessed as increase in Bax protein levels after 24 by Western blot analysis; format: functional, cell-based; procedure, shortened: as §2
MGC-803 [5] = assay: Induction of apoptosis in human MGC803 cells assessed as chromatin shrinkage at 1 to 5 uM after 24 hrs by Hoechst 33258 staining-based fluorescence microscopic analysis; format: functional, cell-based
Procedure, shortened: (§3)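 MGC803 were seeded at 2×10^5/well and allowed to adhere overnight. They were exposed to graded concentrations for 24 h, then stained with Hoechst 33258 for 30 min in the dark. Nuclear morphology was examined by fluorescence microscopy.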

MGC-803 [6] = assay: Induction of apoptosis in human MGC803 cells at 1 uM after 24 hrs by annexin V-FITC/propidium iodide staining-based assay (reference value: 2.3%); format: functional
[7] = Selectivity index, ratio of IC50 for human GES-1 cells to IC50 for human MGC803 cells; format: functional
Procedure, shortened: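 SI equals IC50 in GES-1 divided by IC50 in MGC803. Both IC50s come from 72 h exposure in the MTT viability assay, with 3,000 cells/well plated 24 h before dosing. Each is the mean ± SD of three independent experiments.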

MGC-803 [8] = assay: Antiproliferative activity against human MGC803 cells assessed as reduction in colony formation at 3 uM after 9 days by crystal violet staining-based clonogenic assay relative to control; format: functional; settings: MGC-803, 216 h
Procedure, shortened: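 MGC803 were seeded at 1000 cells/well, allowed 24 h, then given fresh medium with graded compound concentrations for 9 days. Cells were PBS-washed, fixed in 4% paraformaldehyde and stained with 0.1% crystal violet. A colony was counted as >10 cells. Inhibition rate = (1 − treated count/control count) × 100%. Run in triplicate.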

MGC-803 [9] = assay: Antimigratory activity against human MGC803 cells assessed as reduction in wound healing at 1 uM by inverted microscopic method; format: functional, cell-based; settings: TDE = time-dependent effect
Procedure, shortened: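 MGC803 in 24-well format were scratched with a 10 µL tip. Cells were then incubated with graded compound concentrations for the indicated times. Wound closure was photographed under an inverted microscope.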

MGC-803 [10] = assay: Induction of apoptosis in human MGC803 cells at 5 uM after 24 hrs by annexin V-FITC/propidium iodide staining-based assay (reference value: 2.3%); format: functional
MGC-803 [11] = assay: Induction of apoptosis in human MGC803 cells after 24 hrs by annexin V-FITC/propidium iodide staining-based assay; format: functional, cell-based
MGC-803 [12] = assay: Induction of apoptosis in human MGC803 cells assessed as increase in cleaved caspase-9 protein levels at 1 to 5 uM after 24 by Western blot analysis; format: functional, cell-based; procedure, shortened: as §2
MGC-803 [13] = assay: Induction of apoptosis in human MGC803 cells at 2 uM after 24 hrs by annexin V-FITC/propidium iodide staining-based assay (reference value: 2.3%); format: functional
MGC-803 [14] = assay: Induction of apoptosis in human MGC803 cells assessed as formation of apoptotic bodies at 1 to 5 uM after 24 hrs by Hoechst 33258 staining-based fluorescence microscopic analysis; format: functional, cell-based; procedure, shortened: as §3
MGC-803 [15] = assay: Induction of apoptosis in human MGC803 cells assessed as cell rounding at 1 to 5 uM after 24 hrs by Hoechst 33258 staining-based fluorescence microscopic analysis; format: functional; procedure, shortened: as §3

Compound | IC50 (HGC-27) | IC50 (NCI-H1650) | IC50 (MGC-803 [1]) | other results
CCCSc1nc(N2CCOCC2)c2nc(Nc3ccccc3)sc2n1 | 9.51 µM | 4.18 µM | 5.81 µM | 
CCCSc1nc(N2CCSCC2)c2nc(Nc3ccccc3)sc2n1 | 28.5 µM | 12.9 µM | 12.3 µM | 
CCCSc1nc(NCc2ccc(O)cc2)c2nc(Nc3ccccc3)sc2n1 | 17.3 µM | 9.23 µM | 21.9 µM | 
CCCSc1nc(Nc2ccc(OC)cc2)c2nc(Nc3ccccc3)sc2n1 | 30.9 µM | 20.7 µM | > 64 µM | 
CCCSc1nc(N2CCOCC2)c2nc(Nc3ccccc3Cl)sc2n1 | 11.3 µM | 21.7 µM | 3.4 µM | 
CCCSc1nc(NCCc2cc3ccccc3[nH]2)c2nc(Nc3ccccc3)sc2n1 | 16.2 µM | 9.62 µM | 6.99 µM | 
CCCSc1nc(NCCc2cccs2)c2nc(Nc3ccccc3)sc2n1 | 17.7 µM | 10 µM | 11.3 µM | 
CCCSc1nc(Nc2ccc(Cl)cc2)c2nc(Nc3ccccc3)sc2n1 | 20.3 µM | 12 µM | 12.5 µM | 
CCCSc1nc(NCc2ccco2)c2nc(Nc3ccccc3)sc2n1 | 28 µM | 26.1 µM | > 64 µM | 
CCCSc1nc(Nc2ccccc2)c2nc(Nc3ccccc3)sc2n1 | 35.3 µM | 12.1 µM | 24.4 µM | 
c1ccc(CSc2nc(N3CCOCC3)c3nc(Nc4ccccc4)sc3n2)cc1 | 1.23 µM | 2.1 µM | 1.03 µM | IC50 (GES1): 39 µM; Activity (MGC-803 [2]): Active; Activity (MGC-803 [3]): Active; Activity (MGC-803 [4]): Dose-dependent effect; Activity (MGC-803 [5]): Active; Activity (MGC-803 [6]): 11.5%; Ratio IC50 [7]: 37.8; inhibition at 3 µM (MGC-803 [8]): 86%; Activity (MGC-803 [9]): Tde; Activity (MGC-803 [10]): 73.9%; Activity (MGC-803 [11]): Dose-dependent effect; Activity (MGC-803 [12]): Active; Activity (MGC-803 [13]): 43.8%; Activity (MGC-803 [14]): Active; Activity (MGC-803 [15]): Active
CCCSc1nc(NC2CC2)c2nc(Nc3ccccc3)sc2n1 | 32.4 µM | 41.7 µM | > 64 µM | 
CCCSc1nc(N2CCOCC2)c2nc(Nc3ccccn3)sc2n1 | 8.84 µM | 7.73 µM | 9.35 µM | 
O=c1[nH]cc(F)c(=O)[nH]1 [FLUOROURACIL] | 8.22 µM | 12.5 µM |  | 
CCCSc1nc(N2CCN(Cc3ccccc3)CC2)c2nc(Nc3ccccc3)sc2n1 | > 64 µM | 27 µM | 18.8 µM | 
CCCCc1ccc(Nc2nc(SCCC)nc3sc(Nc4ccccc4)nc23)cc1 | 13.1 µM | 14.8 µM | 17.4 µM | 
CCCSc1nc(N2CCOCC2)c2nc(Nc3cccc4ccccc34)sc2n1 | 21.8 µM | 9.73 µM | 17.7 µM | 
